Variants at the floor of the assay were thinned out.
B1: tRNA (parent)
chain: GUUCCGUUGGCGUAAUGGUAACGCGUCUCCCUCCUAAGGAGAAGACUGCGGGUUCGAGUCCCGUACGGAACG

Variants of: B1
Test: yeast fitness relative to wild type (ratio to wild type); higher = fitter; tRNA-Arg(CCU), competitive growth, 37 C, YPD
In short: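 For this measurement, the tRNA-Arg(CCU) gene was varied by chemical synthesis at a 3% per-site mutation rate across 69 sites, and each variant was placed at the native genomic locus in Saccharomyces cerevisiae. The pooled strains went through a 24-hour competition in YPD at 37°C in six parallel replicates, with amplicons from start and end populations read by 100-nucleotide paired-end sequencing. Darwinian fitness relative to wild type followed from the change in each genotype's frequency. Genotypes needed ≥ 100 starting reads, and estimates < 0.5 were set to 0.5.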

Question: For GUUCCGUUGGCGUAAUGGUAACGCGUGUCCCUCCUAAGGAGAAGACUGCGGGUCCGAGUCCCGUACGGAACG, which yeast fitness is on record?
Answer: The yeast fitness was no more than 0.5.

Question: For GUUCCGUUGGCGUAAUGGUAACGCGUGUCCCUCCUAAGGAGAAGACUGCGGGUUCGAGCCCCGUAGGGAACG, which yeast fitness is on record?
Answer: The yeast fitness was no more than 0.5.

Question: With GUUCCGUUGGCGUAAUGGUAACGCGUGUCCCUCCUAAGGAGAAGACUGCGGGUUCGAGGCCCGUACGCAACG as the variant, how does the yeast fitness read?
Answer: The yeast fitness was 0.582.

Question: For GUUCCGUUGGCGUAAUGGUAACGCGUGUCCCUCCUAAGGAGAAGACUGCGGGUUCGAGUCCCGCACGGAACG, which yeast fitness is on record?
Answer: The yeast fitness was 0.693.

Question: Which yeast fitness does the source give for GUUCCGUUGGCGUAAUGGUAACGCGUUUCCCUCCUCAGGAGUAGAUUGCGGGUUCGAGUCCUAUACGGAACG here?
Answer: The yeast fitness was no more than 0.5.

Question: With GUUCCGUUGGCGUAAUGGUAACGCGUUUCCCUCCUGAGGAGAAGACUGCGGGUUCGAGUCCCGUACGGAACG as the variant, how does the yeast fitness read?
Answer: Its yeast fitness is 0.85.

Question: With GUUCCGUUGGCGUAAUGGUAACGCGUUUCCCUCCUAGGGAGAAGACUGCGGGUUUGAGUCCCGUACGGAACG as the variant, how does the yeast fitness read?
Answer: Its yeast fitness is no more than 0.5.

Question: Which yeast fitness does the source give for GUUCCGUUGGCGUAAUGGUAACGCGUUUCCCUCCUAUGGAGAAGACUGCGGGUUCGAGUCCCGUACGGCACG here?
Answer: Its yeast fitness is 0.608.

Question: With GUUCCGUUGGCGUAAUGGUAACGCGUUUCCCUCCUAUGGAGAAGACUGCGGGUUCGAGUCCCGUACAGAACG as the variant, how does the yeast fitness read?
Answer: The yeast fitness was no more than 0.5.

Question: With GUUCCGUUGGCGUAAUGGUAACGCGUUUCCCUCCUAAGGCGAAGACUGCGGGUUCGUGUCCCGUACGGAACG as the variant, how does the yeast fitness read?
Answer: The yeast fitness was 0.606.

Question: Which yeast fitness does the source give for GUUCCGUUGGCGUAAUGGUAACGCGUUUCCCUCCUAAGGGGAAAACUGCGGGUUCGAGUCCAGUACGGAACG here?
Answer: The yeast fitness was 0.51.

Question: Which yeast fitness does the source give for GUUCCGUUGGCGUAAUGGUAACGCGUUUCCCUCCUAAGGGGAAAACUGCGGGUUCGAGUCCUGUACGGAACG here?
Answer: Its yeast fitness is no more than 0.5.

Question: For GUUCCGUUGGCGUAAUGGUAACGCGUUUCCCUCCUAAGGGGAAGACUGCGGGUUCGAGUCCCGAACGGAACG, which yeast fitness is on record?
Answer: The yeast fitness was no more than 0.5.

Question: Which yeast fitness does the source give for GUUCCGUUGGCGUAAUGGUAACGCGUUUCCCUCCUAAGGGGAAGACUGCGGGUUCGAGUCCCGCACGGAACG here?
Answer: Its yeast fitness is 0.602.

Question: For GUUCCGUUGGCGUAAUGGUAACGCGUUUCCCUCCUAAGGAGUUGACCGCGGGUUCGAGUCCCGUACGGAACG, which yeast fitness is on record?
Answer: Its yeast fitness is 0.577.

Question: With GUUCCGUUGGCGUAAUGGUAACGCGUUUCCCUCCUAAGGAGAGGAGUGCGGGUUCGAGUCCCGUACGGCACG as the variant, how does the yeast fitness read?
Answer: Its yeast fitness is no more than 0.5.

Question: For GUUCCGUUGGCGUAAUGGUAACGCGUUUCCCUCCUAAGGAGAUGACUGCGGGUUCGAGUCCCGUACGGAACG, which yeast fitness is on record?
Answer: Its yeast fitness is 1.06.

Question: With GUUCCGUUGGCGUAAUGGUAACGCGUUUCCCUCCUAAGGAGAUGACUGCGGGUUUGAGUCCCGUACGGAACG as the variant, how does the yeast fitness read?
Answer: The yeast fitness was 0.592.

Question: For GUUCCGUUGGCGUAAUGGUAACGCGUUUCCCUCCUAAGGAGAAGCCUACGGGUUCGUGUCCCGUACAGAACG, which yeast fitness is on record?
Answer: The yeast fitness was no more than 0.5.

Question: For GUUCCGUUGGCGUAAUGGUAACGCGUUUCCCUCCUAAGGAGAAGGCUGCGGGCUCGAGUCCCGUACGGAACG, which yeast fitness is on record?
Answer: The yeast fitness was 0.544.

Question: For GUUCCGUUGGCGUAAUGGUAACGCGUUUCCCUCCUAAGGAGAAGGCUGCGGGUUCGAGUCCCGAACGGAACG, which yeast fitness is on record?
Answer: Its yeast fitness is 0.553.

Question: Which yeast fitness does the source give for GUUCCGUUGGCGUAAUGGUAACGCGUUUCCCUCCUAAGGAGAAGUCUGCGGAUUCGAGUCCCGUACGGAACG here?
Answer: Its yeast fitness is 0.63.

Question: With GUUCCGUUGGCGUAAUGGUAACGCGUUUCCCUCCUAAGGAGAAGACUGCGGGUUCGGGUUCCGUACGGAACG as the variant, how does the yeast fitness read?
Answer: Its yeast fitness is no more than 0.5.

Question: For GUUCCGUUGGCGUAAUGGUAACGCGUUUCCCUCCUAAGGAGAAGACUGCGGGUUCGUCUCCCGUACGGAACG, which yeast fitness is on record?
Answer: The yeast fitness was 0.667.

Question: With GUUCCGUUGGCGUAAUGGUAACGCGUUUCCCUCCUAAGGAGAAGACUGCGGGUUCGAGUCCCGUCCGGAACG as the variant, how does the yeast fitness read?
Answer: Its yeast fitness is 1.02.

Question: Which yeast fitness does the source give for GUUCCGUUGGCGUAAUGGUAACGCGUUUCCCUCCUAAGGAGAAGACUGCGGGUUCGAGUCCCGUGCGGAACG here?
Answer: The yeast fitness was 0.975.

Question: For GUUCCGUUGGCGUAAUGGUAACGCGUUUACCUCCUUAGGCAAAGACUGCGGGUUCGAGUCCCGUUCGGAACG, which yeast fitness is on record?
Answer: Its yeast fitness is no more than 0.5.

Question: For GUUCCGUUGGCGUAAUGGUAACGCGUUUGCCUCCUAAGGAGAAGACUGCGGGUUCGAGUCCCGUACGGAACG, which yeast fitness is on record?
Answer: Its yeast fitness is 0.58.

Question: With GUUCCGUUGGCGUAAUGGUAACGCGUUUGCAUCCUAAGGAGAAGACUGCGGGUUCGAGUCCCGUACGGAACG as the variant, how does the yeast fitness read?
Answer: The yeast fitness was no more than 0.5.

Question: For GUUCCGUUGGCGUAAUGGUAACGCGUUUUCCUCCUAAGGAGAAGACUGCGGGUUAGAAUCCCGUACGGAACG, which yeast fitness is on record?
Answer: Its yeast fitness is no more than 0.5.

Question: For GUUCCGUUGGCGUAAUGGUAACGCGUUUCGCUCCUAAGGAGAAGACUGCGGGUUCGAGUCCCGUACGGAACG, which yeast fitness is on record?
Answer: The yeast fitness was 0.624.

Question: Which yeast fitness does the source give for GUUCCGUUGGCGUAAUGGUAACGCGUUUCUCUCCUAAGGAGCAGACUGCGGGUUUGAGUCCCGUACGGAGCG here?
Answer: The yeast fitness was no more than 0.5.

Question: Which yeast fitness does the source give for GUUCCGUUGGCGUAAUGGUAACGCGUUUCUCUCGUACGGAGAAGACUGCGGGUUCGAGUCCCGUACGGCACG here?
Answer: Its yeast fitness is no more than 0.5.

Question: For GUUCCGUUGGCGUAAUGGUAACGCGUUUCCAUCCCAAGGAGAAGACUGCGGGUUGGAGUCCCGUAUGGACCG, which yeast fitness is on record?
Answer: The yeast fitness was no more than 0.5.

Question: Which yeast fitness does the source give for GUUCCGUUGGCGUAAUGGUAACGCGUUUCCAUCCUAAGGAGAAGACUGCGGGAUCGAGUCCCGUACGGAACG here?
Answer: Its yeast fitness is no more than 0.5.

Question: Which yeast fitness does the source give for GUUCCGUUGGCGUAAUGGUAACGCGUUUCCGUCCUAAGGGGAAGACUGCGGGUUCGAGUCCCGUACGGAACG here?
Answer: Its yeast fitness is no more than 0.5.

Question: Which yeast fitness does the source give for GUUCCGUUGGCGUAAUGGUAACGCGUUUCCGUCCUAAGGAGACGACUGGGGCUUCGAGACCCGUACGAAACG here?
Answer: The yeast fitness was no more than 0.5.
